Data as given in ChEMBL document CHEMBL4138211, “Regio- and stereoselective synthesis of dispirooxindole-pyrrolocarbazole hybrids via 1,3-dipolar cycloaddition reactions: Cytotoxic activity and SAR studies” (Eur J Med Chem, 2018).
The source made the active and inactive calls. The calls are words filed in the database; no cut-off is given here.

Experiments:
[1] = system: MCF7; assay: Induction of apoptosis in human MCF7 cells assessed as necrotic cells at 10 uM after 6 hrs by Annexin V-FITC/propidium iodide staining based flow cytometry (reference value: 0.0%); format: functional
Method in brief: (§1)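 Cells at 1×10⁵/mL exposed to 5, 10 or 20 μM (printed as μM/ml) for 6 h, with an untreated control. Harvested, PBS-washed and trypsinised, then spun at 200×g for 10 min. Stained with annexin V-FITC/propidium iodide for 10-15 min at 25 °C. Quadrant analysis gives live, early apoptotic, late apoptotic and necrotic fractions.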

[2] = system: A549; assay: Induction of apoptosis in human A549 cells by acridine orange/ethidium bromide staining-based fluorescence microscopic analysis; format: functional, cell-based
Method in brief: (§2)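 Treated cells collected and washed in PBS (pH 7.2). Stained with a 1:1 AO/EtBr mixture (each dye […] in water) and held 2 min. Washed twice in PBS and viewed by fluorescence microscopy at 400× with 480 nm excitation. Green intact-membrane cells distinguished from orange/red membrane-damaged cells.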

[3] = system: A549; assay: Induction of apoptosis in human A549 cells assessed as membrane blebbing after 24 hrs by brightfield inverted light microscopic analysis; format: functional, cell-based
[4] = system: A549; assay: Induction of apoptosis in human A549 cells assessed as early apoptotic cells at 10 uM after 6 hrs by Annexin V-FITC/propidium iodide staining based flow cytometry (reference value: 0.77%); format: functional; method in brief: as §1
[5] = system: MCF7; assay: Induction of apoptosis in human MCF7 cells assessed as early apoptotic cells at 10 uM after 6 hrs by Annexin V-FITC/propidium iodide staining based flow cytometry (reference value: 0.88%); format: functional; method in brief: as §1
[6] = system: MCF7; assay: Induction of apoptosis in human MCF7 cells assessed as early apoptotic cells at 5 uM after 6 hrs by Annexin V-FITC/propidium iodide staining based flow cytometry (reference value: 0.88%); format: functional; method in brief: as §1
[7] = system: MCF7; assay: Induction of apoptosis in human MCF7 cells assessed as nuclear condensation by acridine orange/ethidium bromide staining-based fluorescence microscopic analysis; format: functional, cell-based; method in brief: as §2
[8] = system: MCF7; assay: Induction of apoptosis in human MCF7 cells assessed as nuclear fragmentation after 24 hrs by DAPI staining-based fluorescence microscopic analysis; format: functional, cell-based
Method in brief: (§3)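 Cells plated on glass coverslips and treated for 24 h, then fixed. Permeabilised with 0.2% Triton X-100 for 10 min at room temperature. DAPI applied for 3 min under a coverslip. Nuclei inspected by fluorescence microscopy for condensed chromatin and fragmentation, against untreated cells.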

[9] = system: A549; assay: Induction of apoptosis in human A549 cells assessed as late apoptotic cells at 5 uM after 6 hrs by Annexin V-FITC/propidium iodide staining based flow cytometry (reference value: 0.0%); format: functional; method in brief: as §1
[10] = system: MCF7; assay: Induction of apoptosis in human MCF7 cells assessed as early apoptotic cells at 20 uM after 6 hrs by Annexin V-FITC/propidium iodide staining based flow cytometry (reference value: 0.88%); format: functional; method in brief: as §1
[11] = system: A549; assay: Induction of apoptosis in human A549 cells assessed as early apoptotic cells at 5 uM after 6 hrs by Annexin V-FITC/propidium iodide staining based flow cytometry (reference value: 0.77%); format: functional; method in brief: as §1
[12] = system: MCF7; assay: Induction of apoptosis in human MCF7 cells assessed as late apoptotic cells at 5 uM after 6 hrs by Annexin V-FITC/propidium iodide staining based flow cytometry (reference value: 0.0%); format: functional; method in brief: as §1
[13] = system: MCF7; assay: Induction of apoptosis in human MCF7 cells assessed as necrotic cells at 5 uM after 6 hrs by Annexin V-FITC/propidium iodide staining based flow cytometry (reference value: 0.0%); format: functional; method in brief: as §1
[14] = system: A549; assay: Induction of apoptosis in human A549 cells assessed as late apoptotic cells at 10 uM after 6 hrs by Annexin V-FITC/propidium iodide staining based flow cytometry (reference value: 0.0%); format: functional; method in brief: as §1
[15] = system: A549; assay: Induction of apoptosis in human A549 cells assessed as necrotic cells at 10 uM after 6 hrs by Annexin V-FITC/propidium iodide staining based flow cytometry (reference value: 0.0%); format: functional; method in brief: as §1
[16] = system: A549; assay: Induction of apoptosis in human A549 cells assessed as nuclear fragmentation after 24 hrs by DAPI staining-based fluorescence microscopic analysis; format: functional, cell-based; method in brief: as §3
[17] = system: A549; assay: Induction of apoptosis in human A549 cells assessed as viable cells at 20 uM after 6 hrs by Annexin V-FITC/propidium iodide staining based flow cytometry (reference value: 99.23%); format: functional; settings: A549, 6 h, read-out: Activity; method in brief: as §1
[18] = system: MCF7; assay: Induction of apoptosis in human MCF7 cells assessed as necrotic cells at 20 uM after 6 hrs by Annexin V-FITC/propidium iodide staining based flow cytometry (reference value: 0.0%); format: functional; method in brief: as §1
[19] = system: MCF7; assay: Induction of apoptosis in human MCF7 cells assessed as late apoptotic cells at 10 uM after 6 hrs by Annexin V-FITC/propidium iodide staining based flow cytometry (reference value: 0.0%); format: functional; method in brief: as §1
[20] = system: A549; assay: Induction of apoptosis in human A549 cells assessed as necrotic cells at 5 uM after 6 hrs by Annexin V-FITC/propidium iodide staining based flow cytometry (reference value: 0.0%); format: functional; method in brief: as §1
[21] = system: A549; assay: Induction of apoptosis in human A549 cells assessed as viable cells at 10 uM after 6 hrs by Annexin V-FITC/propidium iodide staining based flow cytometry (reference value: 99.23%); format: functional; settings: A549, 6 h, read-out: Activity; method in brief: as §1
[22] = system: MCF7; assay: Induction of apoptosis in human MCF7 cells assessed as increase in late apoptotic cells after 6 hrs by Annexin V-FITC/propidium iodide staining based flow cytometry; format: functional, cell-based; method in brief: as §1
[23] = system: MCF7; assay: Induction of apoptosis in human MCF7 cells assessed as viable cells at 5 uM after 6 hrs by Annexin V-FITC/propidium iodide staining based flow cytometry (reference value: 99.12%); format: functional; settings: MCF7, 6 h, read-out: Activity; method in brief: as §1
[24] = system: MCF7; assay: Induction of apoptosis in human MCF7 cells assessed as viable cells at 20 uM after 6 hrs by Annexin V-FITC/propidium iodide staining based flow cytometry (reference value: 99.12%); format: functional; settings: MCF7, 6 h, read-out: Activity; method in brief: as §1
[25] = system: MCF7; assay: Induction of apoptosis in human MCF7 cells assessed as cell shrinkage after 24 hrs by brightfield inverted light microscopic analysis; format: functional, cell-based
[26] = system: A549; assay: Induction of apoptosis in human A549 cells assessed as viable cells at 5 uM after 6 hrs by Annexin V-FITC/propidium iodide staining based flow cytometry (reference value: 99.23%); format: functional; settings: A549, 6 h, read-out: Activity; method in brief: as §1
[27] = system: A549; assay: Induction of apoptosis in human A549 cells assessed as increase in late apoptotic cells after 6 hrs by Annexin V-FITC/propidium iodide staining based flow cytometry; format: functional, cell-based; method in brief: as §1
[28] = system: A549; assay: Induction of apoptosis in human A549 cells assessed as increase in early apoptotic cells after 6 hrs by Annexin V-FITC/propidium iodide staining based flow cytometry; format: functional, cell-based; method in brief: as §1
[29] = system: A549; assay: Induction of apoptosis in human A549 cells assessed as formation of floating cells after 24 hrs by brightfield inverted light microscopic analysis; format: functional, cell-based
[30] = system: A549; assay: Induction of apoptosis in human A549 cells assessed as early apoptotic cells at 20 uM after 6 hrs by Annexin V-FITC/propidium iodide staining based flow cytometry (reference value: 0.77%); format: functional; method in brief: as §1
[31] = system: MCF7; assay: Induction of apoptosis in human MCF7 cells assessed as increase in early apoptotic cells after 6 hrs by Annexin V-FITC/propidium iodide staining based flow cytometry; format: functional, cell-based; method in brief: as §1
[32] = system: MCF7; assay: Induction of apoptosis in human MCF7 cells by acridine orange/ethidium bromide staining-based fluorescence microscopic analysis; format: functional, cell-based; method in brief: as §2
[33] = system: MCF7; assay: Induction of apoptosis in human MCF7 cells assessed as damaged cell membranes by acridine orange/ethidium bromide staining-based fluorescence microscopic analysis; format: functional; method in brief: as §2
[34] = system: MCF7; assay: Induction of apoptosis in human MCF7 cells assessed as late apoptotic cells at 20 uM after 6 hrs by Annexin V-FITC/propidium iodide staining based flow cytometry (reference value: 0.0%); format: functional; method in brief: as §1
[35] = system: A549; assay: Induction of apoptosis in human A549 cells assessed as cell shrinkage after 24 hrs by brightfield inverted light microscopic analysis; format: functional, cell-based
[36] = system: MCF7; assay: Induction of apoptosis in human MCF7 cells assessed as viable cells at 10 uM after 6 hrs by Annexin V-FITC/propidium iodide staining based flow cytometry (reference value: 99.12%); format: functional; settings: MCF7, 6 h, read-out: Activity; method in brief: as §1
[37] = system: MCF7; assay: Antiproliferative activity against human MCF7 cells after 48 hrs by MTT assay; format: functional, cell-based
Method in brief: (§4)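 Cells grown 1×10⁴/well for 48 h to about 75% confluence. Medium then replaced with fresh medium containing serially diluted compounds, followed by a further 48 h. MTT added for 4 h at 37 °C and formazan dissolved in DMSO for 10 min. OD read at 620 nm. IC50 taken from the viability–concentration survival curve. Three independent experiments, each in triplicate.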

[38] = system: A549; assay: Induction of apoptosis in human A549 cells assessed as necrotic cells at 20 uM after 6 hrs by Annexin V-FITC/propidium iodide staining based flow cytometry (reference value: 0.0%); format: functional; method in brief: as §1
[39] = system: A549; assay: Antiproliferative activity against human A549 cells after 48 hrs by MTT assay; format: functional, cell-based; method in brief: as §4
[40] = system: MCF7; assay: Induction of apoptosis in human MCF7 cells assessed as formation of floating cells after 24 hrs by brightfield inverted light microscopic analysis; format: functional, cell-based
[41] = system: A549; assay: Induction of apoptosis in human A549 cells assessed as late apoptotic cells at 20 uM after 6 hrs by Annexin V-FITC/propidium iodide staining based flow cytometry (reference value: 0.0%); format: functional; method in brief: as §1
[42] = system: MCF7; assay: Induction of apoptosis in human MCF7 cells assessed as membrane blebbing after 24 hrs by brightfield inverted light microscopic analysis; format: functional, cell-based

SMILES: O=C1Nc2ccccc2[C@]12N[C@H](c1ccccc1)[C@H](c1cccs1)[C@@]21CCc2c([nH]c3ccc(Cl)cc23)C1=O
- Activity [1]: 0.98%
- Activity [2]: Active
- Activity [3]: Dose-dependent effect
- Activity [4]: 17.35%
- Activity [5]: 23.3%
- Activity [6]: 8.19%
- Activity [7]: Active
- Activity [8]: Active
- Activity [9]: 6.7%
- Activity [10]: 33.56%
- Activity [11]: 28.95%
- Activity [12]: 7.55%
- Activity [13]: 1.81%
- Activity [14]: 7.65%
- Activity [15]: 2.81%
- Activity [16]: Active
- viability at 20 µM [17]: 37.3%
- Activity [18]: 1.12%
- Activity [19]: 12.82%
- Activity [20]: 1.15%
- viability at 10 µM [21]: 72.2%
- Activity [22]: Dose-dependent effect
- viability at 5 µM [23]: 82.5%
- viability at 20 µM [24]: 35.1%
- Activity [25]: Dose-dependent effect
- viability at 5 µM [26]: 63.2%
- Activity [27]: Dose-dependent effect
- Activity [28]: Dose-dependent effect
- Activity [29]: Dose-dependent effect
- Activity [30]: 32.15%
- Activity [31]: Dose-dependent effect
- Activity [32]: Active
- Activity [33]: Active
- Activity [34]: 30.2%
- Activity [35]: Dose-dependent effect
- viability at 10 µM [36]: 62.9%
- Activity [37]: Dose-dependent effect
- IC50 ([37]; MCF7, 48 h): 13 µM
- Activity [38]: 1.85%
- Activity [39]: Dose-dependent effect
- IC50 ([39]; A549, 48 h): 14 µM
- Activity [40]: Dose-dependent effect
- Activity [41]: 28.7%
- Activity [42]: Dose-dependent effect
